Values after ≈ are worked out from the molar mass of the structure shown.
Key:
Assay type in all cases: functional
[1] = tested on: Streptococcus pneumoniae; test: Antibacterial activity against Streptococcus pneumoniae ATCC 19615 after 18 to 24 hrs
In short: (§1)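 MIC by standard NCCLS reference procedure (M100-S11); lowest concentration of compound inhibiting visible bacterial growth after incubation at 35 °C for 18–24 h, read as complete inhibition of growth. Ciprofloxacin, levofloxacin and moxifloxacin run alongside as reference agents.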

[2] = tested on: Enterococcus faecalis; test: Antibacterial activity against Enterococcus faecalis 14-2 after 18 to 24 hrs; in short: as §1
[3] = tested on: Staphylococcus aureus; test: Antibacterial activity against methicillin-sensitive Staphylococcus aureus 14-1 after 18 to 24 hrs; in short: as §1
[4] = tested on: Pseudomonas aeruginosa; test: Antibacterial activity against Pseudomonas aeruginosa 14-9 after 18 to 24 hrs; in short: as §1
[5] = tested on: Pseudomonas aeruginosa; test: Antibacterial activity against Pseudomonas aeruginosa 14-16 after 18 to 24 hrs; in short: as §1
[6] = tested on: Klebsiella pneumoniae; test: Antibacterial activity against Klebsiella pneumoniae 14-3 after 18 to 24 hrs; in short: as §1
[7] = tested on: Enterococcus faecium; test: Antibacterial activity against Enterococcus faecium 14-1 after 18 to 24 hrs; in short: as §1
[8] = tested on: Klebsiella pneumoniae; test: Antibacterial activity against Klebsiella pneumoniae 14-2 after 18 to 24 hrs; in short: as §1
[9] = tested on: Staphylococcus aureus; test: Antibacterial activity against methicillin-resistant Staphylococcus aureus 14-5 after 18 to 24 hrs
[10] = tested on: Staphylococcus aureus; test: Antibacterial activity against methicillin-sensitive Staphylococcus aureus 14-4 after 18 to 24 hrs; in short: as §1
[11] = tested on: Escherichia coli; test: Antibacterial activity against Escherichia coli ATCC 25922 after 18 to 24 hrs; in short: as §1
[12] = tested on: Escherichia coli; test: Antibacterial activity against Escherichia coli 14-1 after 18 to 24 hrs; in short: as §1
[13] = tested on: Staphylococcus epidermidis; test: Antibacterial activity against methicillin-resistant Staphylococcus epidermidis 14-39 after 18 to 24 hrs
[14] = tested on: Klebsiella pneumoniae; test: Antibacterial activity against ESBL-positive Klebsiella pneumoniae 14-19 after 18 to 24 hrs; in short: as §1
[15] = tested on: Staphylococcus aureus; test: Antibacterial activity against methicillin-resistant Staphylococcus aureus 14-4 after 18 to 24 hrs
[16] = tested on: Staphylococcus aureus; test: Antibacterial activity against methicillin-sensitive Staphylococcus aureus 14-2 after 18 to 24 hrs; in short: as §1
[17] = tested on: Enterococcus faecium; test: Antibacterial activity against Enterococcus faecium 14-2 after 18 to 24 hrs; in short: as §1
[18] = tested on: Mycobacterium tuberculosis; test: Antimycobacterial activity against Mycobacterium tuberculosis H37Rv ATCC 27294 by alamar blue assay
In short: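 Microplate Alamar Blue Assay; MIC is the lowest concentration giving ≥90% reduction in fluorescence relative to the mean of replicate bacterium-only controls. MDR strain 6133 is resistant to isoniazid and rifampicin.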

[19] = tested on: Staphylococcus aureus; test: Antibacterial activity against methicillin-sensitive Staphylococcus aureus 14-3 after 18 to 24 hrs; in short: as §1
[20] = tested on: Enterococcus faecium; test: Antibacterial activity against Enterococcus faecium 14-6 after 18 to 24 hrs; in short: as §1
[21] = tested on: Escherichia coli; test: Antibacterial activity against ESBL-positive Escherichia coli 14-2 after 18 to 24 hrs; in short: as §1
[22] = tested on: Klebsiella pneumoniae; test: Antibacterial activity against Klebsiella pneumoniae 14-1 after 18 to 24 hrs; in short: as §1
[23] = tested on: Staphylococcus aureus; test: Antibacterial activity against Staphylococcus aureus CMCC 26003 after 18 to 24 hrs; in short: as §1
[24] = tested on: Pseudomonas aeruginosa; test: Antibacterial activity against Pseudomonas aeruginosa 14-15 after 18 to 24 hrs; in short: as §1
[25] = tested on: Pseudomonas aeruginosa; test: Antibacterial activity against Pseudomonas aeruginosa 14-14 after 18 to 24 hrs; in short: as §1
[26] = tested on: Staphylococcus epidermidis; test: Antibacterial activity against methicillin-sensitive Staphylococcus epidermidis 14-2 after 18 to 24 hrs; in short: as §1
[27] = tested on: Staphylococcus epidermidis; test: Antibacterial activity against methicillin-resistant Staphylococcus epidermidis 14-37 after 18 to 24 hrs
[28] = tested on: Klebsiella pneumoniae; test: Antibacterial activity against ESBL-positive Klebsiella pneumoniae 14-18 after 18 to 24 hrs; in short: as §1
[29] = tested on: Klebsiella pneumoniae; test: Antibacterial activity against ESBL-positive Klebsiella pneumoniae 14-17 after 18 to 24 hrs; in short: as §1
[30] = tested on: Staphylococcus epidermidis; test: Antibacterial activity against methicillin-resistant Staphylococcus epidermidis 14-22 after 18 to 24 hrs
[31] = tested on: Escherichia coli; test: Antibacterial activity against Escherichia coli 14-2 after 18 to 24 hrs; in short: as §1
[32] = tested on: Pseudomonas aeruginosa; test: Antibacterial activity against Pseudomonas aeruginosa ATCC 27853 after 18 to 24 hrs; in short: as §1
[33] = tested on: Klebsiella pneumoniae; test: Antibacterial activity against Klebsiella pneumoniae 14-4 after 18 to 24 hrs; in short: as §1
[34] = tested on: Staphylococcus epidermidis; test: Antibacterial activity against methicillin-resistant Staphylococcus epidermidis 14-21 after 18 to 24 hrs
[35] = tested on: Enterococcus faecium; test: Antibacterial activity against Enterococcus faecium 14-5 after 18 to 24 hrs; in short: as §1
[36] = tested on: Enterococcus faecalis; test: Antibacterial activity against Enterococcus faecalis 14-1 after 18 to 24 hrs; in short: as §1
[37] = tested on: Escherichia coli; test: Antibacterial activity against ESBL-positive Escherichia coli 14-1 after 18 to 24 hrs; in short: as §1
[38] = tested on: Pseudomonas aeruginosa; test: Antibacterial activity against Pseudomonas aeruginosa 14-19 after 18 to 24 hrs; in short: as §1

NC1CN(c2nc3c(cc2F)c(=O)c(C(=O)O)cn3[C@@H]2C[C@@H]2F)C/C1=N\OCc1ccccc1 (some centres undefined) gave an MIC [1] of 0.5 µg/mL (≈ 1.07 µM), an MIC [2] of 1 µg/mL (≈ 2.13 µM) and an MIC [3] of 16 µg/mL (≈ 34.1 µM). For the same compound, the MIC [4] was 32 µg/mL (≈ 68.2 µM), the MIC [5] was 32 µg/mL (≈ 68.2 µM) and the MIC [6] was > 128 µg/mL. For the same compound, the MIC [7] was 64 µg/mL (≈ 136 µM), the MIC [8] was > 128 µg/mL and the MIC [9] was 64 µg/mL (≈ 136 µM). The MIC [10] was 1 µg/mL (≈ 2.13 µM), the MIC [11] was 0.5 µg/mL (≈ 1.07 µM) and the MIC [12] was > 128 µg/mL. For the same compound, the MIC [13] was 64 µg/mL (≈ 136 µM), the MIC [14] was > 128 µg/mL and the MIC [15] was 32 µg/mL (≈ 68.2 µM). The MIC [16] was < 0.008 µg/mL, the MIC [17] was 64 µg/mL (≈ 136 µM) and the MIC90 [18] was 1.92 µg/mL (≈ 4.09 µM). For the same compound, the MIC [19] was 0.5 µg/mL (≈ 1.07 µM), the MIC [20] was > 128 µg/mL and the MIC [21] was > 128 µg/mL. The MIC [22] was > 128 µg/mL, the MIC [23] was < 0.008 µg/mL and the MIC [24] was 32 µg/mL (≈ 68.2 µM). For the same compound, the MIC [25] was 32 µg/mL (≈ 68.2 µM), the MIC [26] was 64 µg/mL (≈ 136 µM) and the MIC [27] was 64 µg/mL (≈ 136 µM). For the same compound, the MIC [28] was 32 µg/mL (≈ 68.2 µM), the MIC [29] was 32 µg/mL (≈ 68.2 µM) and the MIC [30] was 32 µg/mL (≈ 68.2 µM). For the same compound, the MIC [31] was > 128 µg/mL, the MIC [32] was 16 µg/mL (≈ 34.1 µM) and the MIC [33] was > 128 µg/mL. The MIC [34] was 32 µg/mL (≈ 68.2 µM), the MIC [35] was 128 µg/mL (≈ 273 µM) and the MIC [36] was 64 µg/mL (≈ 136 µM). The MIC [37] was 128 µg/mL (≈ 273 µM) and the MIC [38] was 32 µg/mL (≈ 68.2 µM).
NCC1CN(c2nc3c(cc2F)c(=O)c(C(=O)O)cn3[C@@H]2C[C@@H]2F)C/C1=N\OCc1ccc(Cl)cc1 (some centres undefined) showed an MIC [1] of 0.015 µg/mL (≈ 0.029 µM), an MIC [2] of 0.125 µg/mL (≈ 0.241 µM) and an MIC [3] of 2 µg/mL (≈ 3.86 µM). The MIC [4] was 4 µg/mL (≈ 7.72 µM), the MIC [5] was 8 µg/mL (≈ 15.4 µM) and the MIC [6] was 64 µg/mL (≈ 124 µM). The MIC [7] was 2 µg/mL (≈ 3.86 µM), the MIC [8] was 128 µg/mL (≈ 247 µM) and the MIC [9] was 32 µg/mL (≈ 61.8 µM). For the same compound, the MIC [10] was 0.03 µg/mL (≈ 0.0579 µM), the MIC [11] was 0.125 µg/mL (≈ 0.241 µM) and the MIC [12] was 32 µg/mL (≈ 61.8 µM). The MIC [13] was 8 µg/mL (≈ 15.4 µM), the MIC [14] was 64 µg/mL (≈ 124 µM) and the MIC [15] was 16 µg/mL (≈ 30.9 µM). For the same compound, the MIC [16] was < 0.008 µg/mL, the MIC [17] was 2 µg/mL (≈ 3.86 µM) and the MIC90 [18] was 0.342 µg/mL (≈ 0.66 µM). For the same compound, the MIC [19] was 0.015 µg/mL (≈ 0.029 µM), the MIC [20] was 8 µg/mL (≈ 15.4 µM) and the MIC [21] was 32 µg/mL (≈ 61.8 µM). For the same compound, the MIC [22] was 128 µg/mL (≈ 247 µM), the MIC [23] was < 0.008 µg/mL and the MIC [24] was 8 µg/mL (≈ 15.4 µM). It also gave an MIC [25] of 8 µg/mL (≈ 15.4 µM), an MIC [26] of 16 µg/mL (≈ 30.9 µM) and an MIC [27] of 8 µg/mL (≈ 15.4 µM). It also gave an MIC [28] of 8 µg/mL (≈ 15.4 µM), an MIC [29] of 8 µg/mL (≈ 15.4 µM) and an MIC [30] of 4 µg/mL (≈ 7.72 µM). The MIC [31] was 32 µg/mL (≈ 61.8 µM), the MIC [32] was 4 µg/mL (≈ 7.72 µM) and the MIC [33] was 128 µg/mL (≈ 247 µM). The MIC [34] was 4 µg/mL (≈ 7.72 µM), the MIC [35] was 4 µg/mL (≈ 7.72 µM) and the MIC [36] was 32 µg/mL (≈ 61.8 µM). It also gave an MIC [37] of 4 µg/mL (≈ 7.72 µM) and an MIC [38] of 8 µg/mL (≈ 15.4 µM).
Work on CO/N=C1\CN(c2nc3c(cc2F)c(=O)c(C(=O)O)cn3[C@@H]2C[C@@H]2F)CC1N (some centres undefined) yielded an MIC [1] of 0.25 µg/mL (≈ 0.636 µM), an MIC [2] of 2 µg/mL (≈ 5.08 µM) and an MIC [3] of 32 µg/mL (≈ 81.4 µM). The MIC [4] was 8 µg/mL (≈ 20.3 µM), the MIC [5] was 8 µg/mL (≈ 20.3 µM) and the MIC [6] was > 128 µg/mL. For the same compound, the MIC [7] was 128 µg/mL (≈ 325 µM), the MIC [8] was 128 µg/mL (≈ 325 µM) and the MIC [9] was 64 µg/mL (≈ 163 µM). It also gave an MIC [10] of 1 µg/mL (≈ 2.54 µM), an MIC [11] of 0.25 µg/mL (≈ 0.636 µM) and an MIC [12] of 128 µg/mL (≈ 325 µM). For the same compound, the MIC [13] was 64 µg/mL (≈ 163 µM), the MIC [14] was > 128 µg/mL and the MIC [15] was 128 µg/mL (≈ 325 µM). The MIC [16] was 0.5 µg/mL (≈ 1.27 µM), the MIC [17] was 128 µg/mL (≈ 325 µM) and the MIC90 [18] was 0.867 µg/mL (≈ 2.2 µM). For the same compound, the MIC [19] was 1 µg/mL (≈ 2.54 µM), the MIC [20] was > 128 µg/mL and the MIC [21] was > 128 µg/mL. The MIC [22] was > 128 µg/mL, the MIC [23] was 0.5 µg/mL (≈ 1.27 µM) and the MIC [24] was 8 µg/mL (≈ 20.3 µM). For the same compound, the MIC [25] was 8 µg/mL (≈ 20.3 µM), the MIC [26] was 128 µg/mL (≈ 325 µM) and the MIC [27] was 32 µg/mL (≈ 81.4 µM). It also gave an MIC [28] of 8 µg/mL (≈ 20.3 µM), an MIC [29] of 8 µg/mL (≈ 20.3 µM) and an MIC [30] of 32 µg/mL (≈ 81.4 µM). For the same compound, the MIC [31] was 128 µg/mL (≈ 325 µM), the MIC [32] was 4 µg/mL (≈ 10.2 µM) and the MIC [33] was 128 µg/mL (≈ 325 µM). For the same compound, the MIC [34] was 64 µg/mL (≈ 163 µM), the MIC [35] was 128 µg/mL (≈ 325 µM) and the MIC [36] was 128 µg/mL (≈ 325 µM). It also gave an MIC [37] of 16 µg/mL (≈ 40.7 µM) and an MIC [38] of 8 µg/mL (≈ 20.3 µM).
